Compound activity from PubChem BioAssay.
Mot1-301 SUMO = blocks SUMOylation pathway, rescuing yeast Mot1-301 growth. S. cerevisiae Mot1-301 growth rescue, ATP luminescence, 38.5C; percent above DMSO median, 100 means doubled. growth rescue, % at 18.8 µM. actives 1% (n = 320,000);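 active means every valid replicate shows activation above 250% relative to neutral control wells; inactive means the rest, any valid replicate at or below 250%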;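 further: OY570 slx delta 5 strain wells were the positive control but not used for scaling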
UCH37 inh = blocks the human deubiquitinase UCH37; purified proteasome/UCH37, Ub-AMC cleavage fluorescence; inhibition, % (no concentration beside the values); Q9Y5K5; AID 588478; actives 0.33% (n = 330,000);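 active means mean inhibition over replicate wells above about 20%, limit read from the data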;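 further: 0% = compound-free wells with enzyme and 100% = wells lacking proteasome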
Target sequence (Q9Y5K5 whole entry, looked up): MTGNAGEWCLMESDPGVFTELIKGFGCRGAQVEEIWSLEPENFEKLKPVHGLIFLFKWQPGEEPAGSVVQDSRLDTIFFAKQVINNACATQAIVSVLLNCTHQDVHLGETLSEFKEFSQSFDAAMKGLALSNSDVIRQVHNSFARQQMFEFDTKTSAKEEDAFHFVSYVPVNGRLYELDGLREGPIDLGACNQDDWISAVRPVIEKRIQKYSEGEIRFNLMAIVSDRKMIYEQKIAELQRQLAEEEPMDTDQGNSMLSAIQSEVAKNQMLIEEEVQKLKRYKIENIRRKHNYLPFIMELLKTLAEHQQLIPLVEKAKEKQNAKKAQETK
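Schedule: 30 min plus 25 min, room temperature / Material: human UCH37 within purified proteasomes / Technique: AMC fluorescence intensity at 355/460 nm / Buffer or medium: pH 7.4 Tris-HCl (50 mM) with ovalbumin, ATP-MgCl2, DTT / Controls: wells without proteasome as full block, compound-free enzyme plus substrate as uninhibited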
Cardiac RTF inh = cardiac RTF calcium desensitization. P19429+P45379. IANBD-labeled cardiac RTF, Ca2+ fluorescence. inhibition, % at 7.15 µM. actives 0.12% (n = 340,000);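 active means inhibition above the mean inhibition of all tested compounds plus 3 SD, cut at about 17% in these data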;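 further: assay run at fixed EC70 calcium of 1.6 mM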
ARNT TACC3 PPI = disruptors of human ARNT/TACC3 interaction; Q9Y6A5; AlphaScreen His-ARNT PAS-B/GST-TACC3 binding, luminescence; TACC3 fragment carries E629A point mutation; inhibition, % at 9.99 µM; actives 0.66% (n = 390,000); AID 623870;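 active means mean inhibition of replicates at least 50% and at least half of replicates each reaching 50%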;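 further: 0% = complete ARNT plus TACC3 wells and 100% = ARNT alone without TACC3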
RTF Ca sens act = cardiac RTF calcium sensitization | P19429+P45379 | IANBD-labeled TnC RTF fluorescence at EC20 calcium; 0% EC20 calcium, 100% full calcium | activation, % at 7.2 µM | actives 0.24% (n = 340,000);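 active means activation above the mean over all tested compounds plus 3 SD, cut at about 30% in these data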;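 further: rise in fluorescence read as greater calcium sensitivity of cardiac thin filaments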
Efflux pump mplx = antifungal efflux pump inhibition, Nile Red retention; inhibition, % at 10 µM; S. cerevisiae Candida pump triplex; AID 485275; actives 0.44% (n = 330,000);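 active means plate passing quality check with inhibition over a set limit, or well fluorescence over plate mean plus 4 SD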;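 further: Nile Red retained in pooled yeast measured as flow cytometry median fluorescence; 0% = buffer negative control and 100% = Enniatin B positive control; higher means more Nile Red kept so more efflux inhibition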
Starred values were filed as active, the others as inactive. An excerpt weighted towards active compounds, which were near 2.1% of everything screened.

What do the screens show for `CCc1ccc(C2C(C#N)=C(N)SC(N)=C2C#N)cc1`?
Mot1-301 SUMO: -1; UCH37 inh: 9; Cardiac RTF inh: -43; ARNT TACC3 PPI: -6; RTF Ca sens act: 40*; Efflux pump mplx: 0

How did COc1ccccc1CNC(=O)CCC(=O)Nc1nnc(C)s1 do in these assays?
Mot1-301 SUMO: -8; UCH37 inh: 6; Cardiac RTF inh: -5; ARNT TACC3 PPI: -3; RTF Ca sens act: 6; Efflux pump mplx: 0

Results for CCC1=C(OC(=O)N(CC)CC)N2C(=O)OC(=NCC3CC3)[C@]2(Cc2ccccc2)[C@H]2C1=CC[C@H]1C(=O)N(c3ccccc3)C(=O)[C@H]12 ?
Mot1-301 SUMO: -8; UCH37 inh: 5; Cardiac RTF inh: -9; ARNT TACC3 PPI: 6; RTF Ca sens act: -3; Efflux pump mplx: 3.8*

How did O=C(NN=Cc1ccncc1)c1ccncc1 do in these assays?
UCH37 inh: 3

Results for Cc1csc(N/N=C/c2ccccn2)n1 ?
Mot1-301 SUMO: -15; Cardiac RTF inh: -12; ARNT TACC3 PPI: 59*; RTF Ca sens act: -1; Efflux pump mplx: 0

Results for O=C(CSC1=NC(=O)C(Cc2ccccc2)C(=O)N1)Nc1ncc(Br)cc1Br (stereo not drawn) ?
Mot1-301 SUMO: 327*; UCH37 inh: 2; Cardiac RTF inh: -8; ARNT TACC3 PPI: 5; RTF Ca sens act: 2; Efflux pump mplx: 0

How did C=CCOc1c(Br)cc(C=NNC(N)=O)cc1OC do in these assays?
UCH37 inh: -3

How did Cn1cc(C(=O)NN=CC2=C(N3CCOCC3)/C(=C/c3ccc([N+](=O)[O-])cc3)CC2)ccc1=O do in these assays?
UCH37 inh: 2

How did COc1ccc(C=N/N=C2/NC(=O)C(CC(=O)O)S2)cc1OCc1ccccc1Cl (stereo not drawn) do in these assays?
UCH37 inh: 16

What do the screens show for `O=C(CN1C(=O)CSc2ccc(S(=O)(=O)N3CCOCC3)cc21)NCCCN1CCCCC1`?
Mot1-301 SUMO: 2; UCH37 inh: 4; Cardiac RTF inh: -3; ARNT TACC3 PPI: -5; RTF Ca sens act: -1; Efflux pump mplx: 0

What do the screens show for `S=C(NN=Cc1ccccn1)N(Cc1ccccn1)Cc1ccccn1`?
Cardiac RTF inh: -10; ARNT TACC3 PPI: 59*; RTF Ca sens act: -4

How did O=c1[nH]c2c(s1)C=Nc1ccccc1N2 do in these assays?
Mot1-301 SUMO: -6; UCH37 inh: 1; Cardiac RTF inh: -100; ARNT TACC3 PPI: 11; RTF Ca sens act: 78*; Efflux pump mplx: 0

Results for Brc1ccc(/C=C/C=NNc2nc3ccccc3s2)cc1 ?
UCH37 inh: 3

Results for Nc1nnnn1CC(=O)N/N=C/c1cc([N+](=O)[O-])ccc1O ?
Mot1-301 SUMO: -12; Cardiac RTF inh: -12; ARNT TACC3 PPI: 67*; RTF Ca sens act: 0; Efflux pump mplx: 0

What do the screens show for `CCOc1ccc(CCNC(=O)CSc2n[nH]c(N)n2)cc1OCC`?
Mot1-301 SUMO: 357*; UCH37 inh: 0; Cardiac RTF inh: 0; ARNT TACC3 PPI: 2; RTF Ca sens act: -4; Efflux pump mplx: 0

Results for COc1cc(C(=O)Oc2cccc(C=NNC(=O)c3cc(C)[nH]n3)c2)cc(OC)c1OC ?
UCH37 inh: 0

What do the screens show for `Cc1ccc(S(=O)(=O)N2[C@@H](c3ccc(Cl)c(Cl)c3)C(C(=O)O)=C[C@H]2C(C)(C)C)cc1`?
Mot1-301 SUMO: 312*; UCH37 inh: 5; Cardiac RTF inh: 1; ARNT TACC3 PPI: 1; RTF Ca sens act: 2; Efflux pump mplx: 0

How did CC(=NNC(=O)COc1ccc(C(C)(C)C)cc1)c1ccccc1 do in these assays?
UCH37 inh: 2

Results for Cn1nnnc1SC(C(=O)Nc1ccc(F)cc1)c1ccccc1 (stereo not drawn) ?
UCH37 inh: -2; Cardiac RTF inh: 8; ARNT TACC3 PPI: -27; RTF Ca sens act: 3; Efflux pump mplx: 0

Results for O=C(COC(=O)C1CC(=O)N(c2ccc3c(c2)OCCO3)C1)NC1CCCc2ccccc21 (stereo not drawn) ?
Mot1-301 SUMO: 149; UCH37 inh: 22*; Cardiac RTF inh: 2; ARNT TACC3 PPI: -4; RTF Ca sens act: 0; Efflux pump mplx: 0

How did O=C(O)CC1S/C(=N/N=C/C=C/c2ccccc2[N+](=O)[O-])NC1=O (stereo not drawn) do in these assays?
Mot1-301 SUMO: 24; Cardiac RTF inh: -8; ARNT TACC3 PPI: 34*; RTF Ca sens act: -3; Efflux pump mplx: 0

Results for O=C1C(Cc2ccccc2)Nc2ncnc(N3CCCCC3)c2N1Cc1ccc(Cl)cc1 (stereo not drawn) ?
Mot1-301 SUMO: 39; UCH37 inh: -2; Cardiac RTF inh: 2; ARNT TACC3 PPI: -4; RTF Ca sens act: 6; Efflux pump mplx: 0

How did CN1CCN(CCCNC(=O)Cn2nc(-c3ccccc3)ccc2=O)CC1 do in these assays?
Mot1-301 SUMO: 11; UCH37 inh: 1; Cardiac RTF inh: 8; ARNT TACC3 PPI: -3; RTF Ca sens act: -6; Efflux pump mplx: 0

What do the screens show for `CCN(CC)c1ccc(/C=C(\C#N)C(N)=S)cc1`?
Mot1-301 SUMO: -16; UCH37 inh: 13; Cardiac RTF inh: -282; ARNT TACC3 PPI: 22; RTF Ca sens act: 200*; Efflux pump mplx: 0

Results for Cn1cccc1C=Nn1c(-c2ccco2)n[nH]c1=S ?
UCH37 inh: 5

How did CC(=NNc1nc(-c2ccccc2)cc(-c2ccc(F)cc2)n1)c1cccc(N)c1 do in these assays?
UCH37 inh: 2

What do the screens show for `O=C(CSc1ccc(-c2ccccn2)nn1)c1ccc(F)cc1`?
Mot1-301 SUMO: -21; UCH37 inh: -1; Cardiac RTF inh: -2; ARNT TACC3 PPI: 39; RTF Ca sens act: -2; Efflux pump mplx: 0

What do the screens show for `CC(=NNC(=O)Cn1ccc(C(F)(F)F)n1)c1ccco1`?
UCH37 inh: -1

Results for CCOC(=O)C1CCN(C(=O)c2cc(S(=O)(=O)N3CCOCC3)c(Cl)cc2Cl)CC1 ?
Mot1-301 SUMO: 285*; UCH37 inh: -6; Cardiac RTF inh: 1; ARNT TACC3 PPI: -3; RTF Ca sens act: 8; Efflux pump mplx: 0

What do the screens show for `CC(C)NC(=O)Nc1cccc2c1O[C@H](CN(C)Cc1ccc(Oc3ccccc3)cc1)[C@@H](C)CN([C@@H](C)CO)C2=O`?
ARNT TACC3 PPI: active

What do the screens show for `O=C(N/N=C/c1ccccc1F)c1cccc(NC(=O)c2ccccc2Cl)c1`?
Mot1-301 SUMO: -12; Cardiac RTF inh: 13; ARNT TACC3 PPI: 0; RTF Ca sens act: -3; Efflux pump mplx: 0

How did C[C@@H]1CN([C@H](C)CO)C(=O)Cc2cc(NC(=O)CCN3CCOCC3)ccc2O[C@H]1CN(C)C(=O)Nc1ccc2c(c1)OCO2 do in these assays?
ARNT TACC3 PPI: 46*

How did O=C(c1cn(-c2ccccc2)nc1-c1ccc(F)cc1)N1CCOCC1 do in these assays?
Mot1-301 SUMO: 5; UCH37 inh: 1; Cardiac RTF inh: -1; ARNT TACC3 PPI: -4; RTF Ca sens act: -1; Efflux pump mplx: 0

How did COc1ccc2c(c1)[C@@H]1[C@H](CO2)[C@H](c2ccccc2)[C@]2(C)C(=O)Nc3ccc(C)cc3C(=O)N12 do in these assays?
Mot1-301 SUMO: 3; UCH37 inh: 3; Cardiac RTF inh: -10; ARNT TACC3 PPI: -3; RTF Ca sens act: 9; Efflux pump mplx: 0

What do the screens show for `Cc1nn(CC(=O)NN=Cc2ccc(F)cc2)c(C)c1[N+](=O)[O-]`?
UCH37 inh: 2

How did Cc1csc(NC(=O)c2cccn2C)n1 do in these assays?
Mot1-301 SUMO: -12; UCH37 inh: 2; Cardiac RTF inh: -2; ARNT TACC3 PPI: 2; RTF Ca sens act: 3; Efflux pump mplx: 0

How did COCCNC(=O)c1c(N)n(-c2ccccc2)c2nc3ccccc3nc12 do in these assays?
Mot1-301 SUMO: -1; UCH37 inh: inactive; Cardiac RTF inh: 2; ARNT TACC3 PPI: -3; RTF Ca sens act: 1; Efflux pump mplx: 0
